Experimental findings from ChEMBL document CHEMBL4680335, “Synthesis, anticancer and antimicrobial evaluation of new benzofuran based derivatives: PI3K inhibition, quorum sensing and molecular modeling study” (Bioorg Med Chem, 2021) are described below.

For orientation: IC50 means the concentration at which inhibition is half-maximal. By MIC is commonly meant the lowest concentration that inhibits growth of the organism.

The structures appear in SMILES notation. Values after ≈ are worked out from the molar mass of the structure shown.

One series has as its system HeLa. The series can be described thus: Antiproliferative activity against human HeLa cells assessed as reduction in cell growth. The class given is functional, cell-based.
Another series has as its system PC-3. The series can be described thus: Antiproliferative activity against human PC3 cells assessed as reduction in cell growth. The class given is functional, cell-based.
Series [1] can be described thus: Inhibition of quorum sensing in Chromobacterium violaceum ATCC 12472 assessed as inhibition zone at 5 mg/ml incubated for 48 hrs by well diffusion method. Type of series: functional. As to conditions: read-out: IZ. The gist of the method: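 Chromobacterium violaceum ATCC 12472 grown in LB broth at 28 °C, 48 h. 50 μL inoculated into 5 ml soft LB agar and overlaid on LB agar plates. Wells received 100 μL compound in DMSO (5 mg/ml); DMSO as negative control. 28 °C, 48 h. Growth-inhibition radius r1 and pigment-plus-growth radius r2 measured; QS inhibition = r2 − r1 (mm).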
For orientation: In agar diffusion tests the substance spreads into inoculated agar from a disc or well.

The test system of another series is HepG2. The series can be described thus: Antiproliferative activity against human HepG2 cells assessed as reduction in cell growth. Type of series: functional, cell-based.
For series [2], the system named is MCF7. The series can be described thus: Antiproliferative activity against human MCF7 cells assessed as reduction in cell growth. The class given is functional, cell-based.
The test system of series [3] is Staphylococcus aureus. Description: Antibacterial activity against Staphylococcus aureus ATCC 29213 assessed as reduction in bacterial growth incubated for 18 hrs by two-fold serial dilution method. Type of series: functional. The gist of the method:
(§1)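 Broth microdilution per CLSI 2015. Selection: compounds active in agar diffusion. Twofold (1:1) dilutions in 0.1 ml MH broth; inoculum 5 × 10^6 CFU/ml diluted suspension. Ampicillin/clavulanic acid as positive control.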

Series [4] deals with Candida albicans. Description: Antifungal activity against Candida albicans CS35 assessed as reduction in fungal growth incubated for 18 hrs by two-fold serial dilution method. Type of series: functional. The gist of the method:
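Broth microdilution per CLSI M27-A3/M38-A2. Selection: compounds active in agar diffusion. Twofold (1:1) dilutions in 0.1 ml yeast peptone dextrose medium; fluconazole as positive control.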

Series [5] relates to Staphylococcus aureus. The series can be described thus: Antibacterial activity against Staphylococcus aureus ATCC 29213 assessed as diameter of zone inhibition at 5 mg/ml incubated for 24 hrs by agar plate diffusion method. The class given is functional. As to conditions: read-out: DIZ. The gist of the method: (§2)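 Cup (well) agar diffusion in Mueller Hinton agar. Overnight MH broth culture diluted to 0.5 McFarland; 20 μL mixed into MH agar at 50 °C, poured into 9-cm plates. Wells cut with a cork borer and filled with 100 μL compound in DMSO (final 5 mg/mL). DMSO as negative control, ampicillin/clavulanic acid as reference. 37 °C, 24 h; inhibition zone diameter in mm.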

The subject of series [6] is Pseudomonas aeruginosa. Description: Antibacterial activity against Pseudomonas aeruginosa PAO1 assessed as diameter of zone inhibition at 5 mg/ml incubated for 24 hrs by agar plate diffusion method. Type of series: functional. Conditions: read-out: DIZ. The gist of the method: as §2
Series [7] concerns Candida albicans. The series can be described thus: Antifungal activity against Candida albicans CS35 assessed as diameter of zone inhibition at 5 mg/ml incubated for 24 hrs by agar plate diffusion method. The class given is functional. Conditions: read-out: DIZ. The gist of the method: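 Cup diffusion using Sabouraud's medium for C. albicans. 100 μL compound in DMSO (5 mg/mL) per well, DMSO as negative control, fluconazole as reference. 37 °C, 24 h; inhibition zone diameter in mm.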

In series [8] the test system is Pseudomonas aeruginosa. The series can be described thus: Antibacterial activity against Pseudomonas aeruginosa PAO1 assessed as reduction in bacterial growth incubated for 18 hrs by two-fold serial dilution method. Type of series: functional. The gist of the method: as §1
Series [9] deals with MCF7. The series can be described thus: Induction of cell cycle arrest in human MCF7 cells assessed as accumulation at S phase at […] incubated for 24 hrs by propidium iodide staining based flow cytometry analysis (reference value: 36.26 %). The arrangement: dose or concentration left out as unconfirmed. The class given is functional.
Series [10] relates to MCF7. The series can be described thus: Induction of apoptosis in human MCF7 cells assessed as accumulation at preG1 phase at […] incubated for 24 hrs by propidium iodide staining based flow cytometry analysis (reference value: 1.78 %). Type of series: functional. The arrangement: dose or concentration left out as unconfirmed. A general note: A flow cytometer gives signals particle by particle.

Series [11] can be described thus: Safety index, ratio of IC50 for cytotoxicity against human WI-38 cells to IC50 for antiproliferative activity against human HeLa cells. Type of series: toxicity, cell-based. As to conditions: WI-38 cells versus HeLa cells.
Series [12] relates to MCF7. The series can be described thus: Induction of apoptosis in human MCF7 cells assessed as late apoptotic cells at […] incubated for 24 hrs by Annexin V-FITC and propidium iodide staining based flow cytometry analysis (reference value: 0.15 %). The arrangement: dose or concentration left out as unconfirmed. Type of series: functional.
Series [13] concerns MCF7. The series can be described thus: Induction of apoptosis in human MCF7 cells assessed as early apoptotic cells at […] incubated for 24 hrs by Annexin V-FITC and propidium iodide staining based flow cytometry analysis (reference value: 0.42 %). Type of series: functional. The arrangement: dose or concentration left out as unconfirmed.
A short description of series [14]: Safety index, ratio of IC50 for cytotoxicity against human WI-38 cells to IC50 for antiproliferative activity against human MCF7 cells. The class given is toxicity, cell-based. As to conditions: WI-38 cells versus MCF7 cells.
A further series has as its system WI-38. The series can be described thus: Cytotoxicity against human WI38 cells by MTT assay. Type of series: cell-based. For orientation: Formazan colour is commonly taken as a measure of viable cells.
Series [15] can be described thus: Safety index, ratio of IC50 for cytotoxicity against human WI-38 cells to IC50 for antiproliferative activity against human PC-3 cells. Type of series: toxicity, cell-based. Conditions: WI-38 cells versus PC-3 cells.
Series [16] concerns MCF7. The series can be described thus: Induction of cell cycle arrest in human MCF7 cells assessed as accumulation at G2/M phase at […] incubated for 24 hrs by propidium iodide staining based flow cytometry analysis (reference value: 9.85 %). The class given is functional. On the set-up: dose or concentration left out as unconfirmed.
A short description of series [17]: Safety index, ratio of IC50 for cytotoxicity against human WI-38 cells to IC50 for antiproliferative activity against human HepG2 cells. Conditions: WI-38 cells versus HepG2 cells. Type of series: toxicity, cell-based.
For series [18], the target named is Phosphatidylinositol 4,5-bisphosphate 3-kinase catalytic subunit alpha isoform (Homo sapiens, UniProt P42336). The series can be described thus: Inhibition of human PI3Kalpha by ELISA. Put shortly: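 Human PI3Kα activity measured by ELISA in wells coated with a PI3K-specific antibody. Standard or test compound was added at room temperature and absorbance read. A log–log standard curve related absorbance to standard concentration. Percent inhibition was calculated against control, and IC50 was obtained from concentration/inhibition curves.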
Phosphatidylinositol 4,5-bisphosphate 3-kinase catalytic subunit alpha isoform, sequence (P42336 whole entry, canonical isoform): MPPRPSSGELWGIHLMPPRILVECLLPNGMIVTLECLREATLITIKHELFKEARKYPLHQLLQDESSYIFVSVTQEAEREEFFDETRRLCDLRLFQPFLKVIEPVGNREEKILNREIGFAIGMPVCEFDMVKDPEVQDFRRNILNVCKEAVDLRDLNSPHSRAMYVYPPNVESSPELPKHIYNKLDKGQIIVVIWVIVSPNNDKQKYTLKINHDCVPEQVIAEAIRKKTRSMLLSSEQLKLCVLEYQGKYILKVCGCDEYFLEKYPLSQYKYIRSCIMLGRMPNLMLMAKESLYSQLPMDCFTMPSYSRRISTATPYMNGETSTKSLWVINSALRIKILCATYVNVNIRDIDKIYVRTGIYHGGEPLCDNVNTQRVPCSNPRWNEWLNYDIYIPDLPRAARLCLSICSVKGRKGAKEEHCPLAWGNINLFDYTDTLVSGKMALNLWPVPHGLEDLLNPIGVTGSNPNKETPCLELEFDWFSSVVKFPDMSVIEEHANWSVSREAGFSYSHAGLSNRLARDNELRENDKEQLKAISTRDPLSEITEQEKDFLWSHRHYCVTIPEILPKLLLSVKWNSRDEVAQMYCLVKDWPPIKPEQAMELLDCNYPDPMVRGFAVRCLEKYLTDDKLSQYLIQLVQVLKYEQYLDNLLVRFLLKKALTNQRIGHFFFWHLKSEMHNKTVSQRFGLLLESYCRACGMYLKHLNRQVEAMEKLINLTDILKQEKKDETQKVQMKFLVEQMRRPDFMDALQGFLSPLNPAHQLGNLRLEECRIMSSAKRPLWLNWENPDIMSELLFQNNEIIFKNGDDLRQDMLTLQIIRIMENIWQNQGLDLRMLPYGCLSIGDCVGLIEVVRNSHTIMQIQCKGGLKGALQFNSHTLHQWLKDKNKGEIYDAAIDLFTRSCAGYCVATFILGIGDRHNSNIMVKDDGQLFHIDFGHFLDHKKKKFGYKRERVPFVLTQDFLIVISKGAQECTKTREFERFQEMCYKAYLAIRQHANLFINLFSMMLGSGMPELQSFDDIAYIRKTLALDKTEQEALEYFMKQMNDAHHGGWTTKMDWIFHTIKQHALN

In series [19] the test system is MCF7. Description: Induction of apoptosis in human MCF7 cells assessed as necrotic cells at […] incubated for 24 hrs by Annexin V-FITC and propidium iodide staining based flow cytometry analysis (reference value: 1.21 %). The class given is functional. The arrangement: dose or concentration left out as unconfirmed.
Series [20] deals with MCF7. Description: Induction of cell cycle arrest in human MCF7 cells assessed as accumulation at G0-G1 phase at […] incubated for 24 hrs by propidium iodide staining based flow cytometry analysis (reference value: 53.89 %). The class given is functional. On the set-up: dose or concentration left out as unconfirmed.
Series [21] has as its system Bacillus cereus. Description: Antibacterial activity against Bacillus cereus UW85 assessed as reduction in bacterial growth incubated for 18 hrs by two-fold serial dilution method. Type of series: functional. Put shortly: as §1
Series [22] concerns Bacillus cereus. The series can be described thus: Antibacterial activity against Bacillus cereus UW85 assessed as diameter of zone inhibition at 5 mg/ml incubated for 24 hrs by agar plate diffusion method. Conditions: read-out: DIZ. The class given is functional. The gist of the method: as §2
For a further series, the system named is Escherichia coli. The series can be described thus: Antibacterial activity against Escherichia coli ATCC 12435 assessed as diameter of zone inhibition at 5 mg/ml incubated for 24 hrs by agar plate diffusion method. The class given is functional. As to conditions: read-out: DIZ. Put shortly: as §2

With `C/C(=N\Nc1nc(-c2cc3ccccc3o2)cs1)c1cc2ccccc2o1`, the IC50 in the series with HeLa turned out to be 24.1 µM; in the series with PC-3, 34.2 µM; in the series on HepG2, 21.2 µM; with MCF7 [2] it was 25.6 µM. Further, the zone of inhibition at 5000 µg/mL in series [1] came to 2 mm.

Consider `O=CC(/N=N/c1ccc([N+](=O)[O-])cc1)=C(\O)c1cc2ccccc2o1`, for which the MIC in the series with Staphylococcus aureus [3] was determined as 8 µg/mL (≈ 23.7 µM); with Candida albicans [4], 256 µg/mL (≈ 759 µM); in the series with Pseudomonas aeruginosa [8], 512 µg/mL (≈ 1520 µM). The IC50 is 37.8 µM in the series on HeLa, 49.6 µM in the series on PC-3, 35.4 µM in the series with HepG2 and 43.2 µM with MCF7 [2]. Moreover, the zone of inhibition at 5000 µg/mL was 6 mm with Staphylococcus aureus [5], 10 mm in the series on Pseudomonas aeruginosa [6] and 9 mm in the series with Candida albicans [7].

Consider `C/C(=N\Nc1nc(-c2ccccc2)cs1)c1cc2ccccc2o1`, for which the Activity with MCF7 [9] was found to be 29.57%; in the series on MCF7 [10], 29.93%; in the series with MCF7 [12], 14.65%; in the series with MCF7 [13], 5.92%; in the series with MCF7 [16], 30.82%; in the series with MCF7 [19], 9.36%. For the same compound, in the series on MCF7 [20], the Activity was determined as 39.61%. For the same compound, the IC50 in the series with HeLa was 11.7 µM; with PC-3 it was 16.7 µM; in the series with HepG2 it was 10.3 µM; with WI-38, 41.7 µM; in the series with MCF7 [2], 8.49 µM; in series [18], 4.1 µM. The selectivity ratio in [11] was 3.56; in [14], 4.91; in [15] it was 2.49; in series [17], 4.04.

With `C/C(=N\Nc1nc(-c2ccc(C)cc2)cs1)c1cc2ccccc2o1`, the IC50 turned out to be 14.3 µM with HeLa, 21.4 µM with PC-3, 14.1 µM with HepG2 and 11.1 µM with MCF7 [2].

In the case of `CN(C)/C=C/C(=O)c1cc2ccccc2o1`, the MIC in the series with Candida albicans [4] turned out to be 256 µg/mL (≈ 1190 µM). For the same compound, in [1], the zone of inhibition at 5000 µg/mL turned out to be 5 mm.

Take `C/C(=N\Nc1nc(C)cs1)c1cc2ccccc2o1`: the MIC in the series on Staphylococcus aureus [3] is 64 µg/mL (≈ 236 µM); in the series on Bacillus cereus [21] it was 128 µg/mL (≈ 472 µM); in the series on Candida albicans [4] it was 128 µg/mL (≈ 472 µM). Also, the IC50 amounted to 8.99 µM in the series on PC-3; 4 µM in the series with HepG2; 44.3 µM in the series with WI-38; 4.89 µM in the series with MCF7 [2]; 20.5 µM in [18]. The zone of inhibition at 5000 µg/mL in [1] came out at 7 mm; with Bacillus cereus [22], 11 mm; in the series with Candida albicans [7], 10 mm. In addition, the selectivity ratio in series [11] stood at 4.94; in series [14], 9.06; in [15], 4.93; in series [17] it was 11.1.

For `O=CC(/N=N/c1ccc(Cl)cc1)=C(\O)c1cc2ccccc2o1`, the MIC in the series with Staphylococcus aureus [3] stood at 128 µg/mL (≈ 392 µM); in the series on Bacillus cereus [21], 256 µg/mL (≈ 783 µM). Also, the IC50 in the series on HeLa was determined as 38.2 µM; with PC-3, 51.8 µM; in the series on HepG2, 37.3 µM. Further, the zone of inhibition at 5000 µg/mL in the series on Staphylococcus aureus [5] is 9 mm; in the series on Bacillus cereus [22], 6 mm.

Take `CC1(C)S[C@@H]2[C@H](NC(=O)[C@H](N)c3ccccc3)C(=O)N2[C@H]1C(=O)O` [AMPICILLIN]: the values for the MIC in the series with Staphylococcus aureus [3], in the series on Bacillus cereus [21] and with Pseudomonas aeruginosa [8] were 128 µg/mL (≈ 366 µM), 128 µg/mL (≈ 366 µM) and over 5000 µg/mL, respectively. In addition, the figures for the zone of inhibition at 5000 µg/mL with Escherichia coli, in the series on Staphylococcus aureus [5] and in the series with Bacillus cereus [22] were 10 mm, 6 mm and 10 mm, respectively.

With `OC(Cn1cncn1)(Cn1cncn1)c1ccc(F)cc1F` [FLUCONAZOLE], in the series on Candida albicans [4], the MIC is 256 µg/mL (≈ 836 µM). The zone of inhibition at 5000 µg/mL with Candida albicans [7] came to 8 mm.
